Test results taken from ChEMBL document CHEMBL3286367, “Synthesis of new class of spirocarbocycle derivatives by multicomponent domino reaction and their evaluation for antimicrobial, anticancer activity and molecular docking studies” (2014).
In brackets after ≈: the same amount, converted by molar mass. Activity calls are given as the source filed them. The calls are words filed in the database; no cut-off is given here.

Legend:
[1] = test system: Micrococcus luteus; test: Antimicrobial activity against Micrococcus luteus MTCC 106 assessed as absence of visible growth after 48 to 72 hrs; type: functional
[2] = test system: Staphylococcus aureus; test: Antimicrobial activity against methicillin-resistant Staphylococcus aureus assessed as absence of visible growth after 48 to 72 hrs; type: functional
In short: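 Broth two-fold serial dilution in 96-well plates, 1000 to 7.81 µg/mL, compound dissolved in DMSO (2%). Inoculum grown in Mueller Hinton broth 24 h at 37°C. Streptomycin positive control. 5 µl of tested broth plated on MHA; MIC is the lowest concentration inhibiting visible growth on agar.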

[3] = test system: Staphylococcus epidermidis; test: Antimicrobial activity against Staphylococcus epidermidis MTCC 3615 assessed as zone of inhibition at 1 mg/disc after 24 hrs incubation by disc diffusion assay; type: functional
In short: (§1)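 Inocula grown in Mueller Hinton broth for 24 h at 37 °C and swabbed onto Mueller Hinton agar. Discs carried 1 mg compound each and stood 30 min at room temperature before 24 h incubation at 37 °C. Solvent as negative control. Inhibition zones recorded in mm; experiment done twice.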

[4] = test system: Shigella flexneri; test: Antimicrobial activity against Shigella flexneri MTCC 1457 assessed as absence of visible growth after 24 hrs
[5] = test system: Candida albicans; test: Antifungal activity against Candida albicans MTCC 227 assessed as zone of inhibition at 1 mg/disc after 48 hrs incubation by disc diffusion assay; type: functional
In short: (§2)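 Disc diffusion on Mueller Hinton agar with swabbed cultures, 1 mg compound per disc. Discs stood 30 min at room temperature for diffusion, then plates incubated 48 h at 28 °C. Solvent as negative control. Yeast pre-grown in Sabouraud dextrose broth at 28 °C for 48-72 h; filamentous fungal spores came from SDA slants grown 10 days at 28 °C. Zone diameters in mm; run twice.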

[6] = test system: Staphylococcus aureus; test: Antimicrobial activity against methicillin-resistant Staphylococcus aureus assessed as zone of inhibition at 1 mg/disc after 24 hrs incubation by disc diffusion assay; type: functional
In short: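 Inoculum grown in Mueller Hinton broth 24 h at 37°C, swabbed onto Mueller Hinton agar and dried 10 min. Discs loaded at 1 mg/disc, then 30 min at room temperature for diffusion. Plates incubated 24 h at 37°C. Solvent negative control; streptomycin positive control. Zone of inhibition read in mm; experiment done twice.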

[7] = test system: Klebsiella aerogenes; test: Antimicrobial activity against Enterobacter aerogenes MTCC 111 assessed as absence of visible growth after 48 to 72 hrs; type: functional
[8] = test system: Micrococcus luteus; test: Antimicrobial activity against Micrococcus luteus MTCC 106 assessed as zone of inhibition at 1 mg/disc after 24 hrs incubation by disc diffusion assay; type: functional; in short: as §1
[9] = test system: Proteus vulgaris; test: Antimicrobial activity against Proteus vulgaris MTCC 1771 assessed as zone of inhibition at 1 mg/disc after 24 hrs incubation by disc diffusion assay; type: functional; in short: as §1
[10] = test system: Klebsiella pneumoniae; test: Antimicrobial activity against Klebsiella pneumonia MTCC 109 assessed as absence of visible growth after 24 hrs
[11] = test system: Shigella flexneri; test: Antimicrobial activity against Shigella flexneri MTCC 1457 assessed as zone of inhibition at 1 mg/disc after 24 hrs incubation by disc diffusion assay; type: functional; in short: as §1
[12] = test system: Klebsiella pneumoniae; test: Antimicrobial activity against Klebsiella pneumonia MTCC 109 assessed as zone of inhibition at 1 mg/disc after 24 hrs incubation by disc diffusion assay; type: functional; in short: as §1
[13] = test system: Salmonella typhimurium; test: Antimicrobial activity against Salmonella typhimurium MTCC 1251 assessed as zone of inhibition at 1 mg/disc after 24 hrs incubation by disc diffusion assay; type: functional, Salmonella enterica subsp. enterica serovar Typhimurium; in short: as §1
[14] = test system: Staphylococcus aureus; test: Antimicrobial activity against Staphylococcus aureus MTCC 96 assessed as absence of visible growth after 48 to 72 hrs; type: functional
[15] = test system: Proteus vulgaris; test: Antimicrobial activity against Proteus vulgaris MTCC 1771 assessed as absence of visible growth after 48 to 72 hrs; type: functional
[16] = test system: Salmonella typhimurium; test: Antimicrobial activity against Salmonella typhimurium MTCC 1251 assessed as absence of visible growth after 48 to 72 hrs; type: functional, Salmonella enterica subsp. enterica serovar Typhimurium; conditions: Salmonella enterica
[17] = test system: Klebsiella aerogenes; test: Antimicrobial activity against Enterobacter aerogenes MTCC 111 assessed as zone of inhibition at 1 mg/disc after 24 hrs incubation by disc diffusion assay; type: functional; in short: as §1
[18] = test system: Staphylococcus aureus; test: Antimicrobial activity against Staphylococcus aureus MTCC 96 assessed as zone of inhibition at 1 mg/disc after 24 hrs incubation by disc diffusion assay; type: functional; in short: as §1
[19] = test system: Staphylococcus epidermidis; test: Antimicrobial activity against Staphylococcus epidermidis MTCC 3615 assessed as absence of visible growth after 24 hrs
[20] = test system: Malassezia pachydermatis; test: Antifungal activity against Malassezia pachydermatis assessed as zone of inhibition at 1 mg/disc after 48 hrs incubation by disc diffusion assay; type: functional; in short: as §2

Structure (SMILES)	MIC [1]	MIC [2]	inhibition zone (IZ) [3]	MIC [4]	inhibition zone (IZ) [5]	inhibition zone (IZ) [6]	MIC [7]	inhibition zone (IZ) [8]	inhibition zone (IZ) [9]	MIC [10]	inhibition zone (IZ) [11]	inhibition zone (IZ) [12]	inhibition zone (IZ) [13]	MIC [14]	MIC [15]	MIC [16]	inhibition zone (IZ) [17]	inhibition zone (IZ) [18]	MIC [19]	inhibition zone (IZ) [20]	further results
N#CC1=C(N)C2(C(=O)c3ccccc3C2=O)[C@@H](c2cccs2)[C@@H]2CCCC=C12 (relative stereo)	250 µg/mL (≈ 647 µM)	125 µg/mL (≈ 323 µM)	12 mm	62.5 µg/mL (≈ 162 µM)	10 mm	18 mm	250 µg/mL (≈ 647 µM)	10 mm	22 mm	250 µg/mL (≈ 647 µM)	24 mm	14 mm	16 mm	250 µg/mL (≈ 647 µM)	62.5 µg/mL (≈ 162 µM)	125 µg/mL (≈ 323 µM)	15 mm	10 mm	250 µg/mL (≈ 647 µM)	11 mm	
COc1ccc([C@H]2[C@@H]3CCCC=C3C(C#N)=C(N)[C@]23C(=O)Nc2ccccc23)cc1			9 mm		10 mm	11 mm		8 mm			8 mm	9 mm	8 mm				10 mm	10 mm		13 mm	inhibition [9]: inactive
N#CC1=C(N)[C@]2(C(=O)Nc3ccccc32)[C@@H](c2ccoc2)[C@@H]2CCCC=C12						10 mm		8 mm													inhibition [3]: inactive; inhibition [5]: inactive; inhibition [9]: inactive; inhibition [11]: inactive; inhibition [12]: inactive; inhibition ([13]; Salmonella enterica subsp. enterica serovar Typhimurium): inactive; inhibition [17]: inactive; inhibition [18]: inactive; inhibition [20]: inactive
N#CC1=C(N)[C@]2(C(=O)Nc3ccccc32)[C@@H](c2ccccn2)[C@@H]2CCCC=C12			9 mm		12 mm				10 mm				11 mm				8 mm			11 mm	inhibition [6]: inactive; inhibition [8]: inactive; inhibition [11]: inactive; inhibition [12]: inactive; inhibition [18]: inactive
N#CC1=C(N)C2(C(=O)c3ccccc3C2=O)[C@@H](c2cccc3ccccc23)[C@@H]2CCCC=C12 (relative stereo)	62.5 µg/mL (≈ 145 µM)	62.5 µg/mL (≈ 145 µM)	15 mm	62.5 µg/mL (≈ 145 µM)	10 mm	21 mm	125 µg/mL (≈ 290 µM)	22 mm	19 mm	125 µg/mL (≈ 290 µM)	21 mm	17 mm	18 mm	250 µg/mL (≈ 581 µM)	125 µg/mL (≈ 290 µM)	125 µg/mL (≈ 290 µM)	17 mm	12 mm	125 µg/mL (≈ 290 µM)	9 mm	
N#CC1=C(N)C2(C(=O)c3ccccc3C2=O)[C@@H](c2ccccc2F)[C@@H]2CCCC=C12 (relative stereo)	250 µg/mL (≈ 627 µM)	250 µg/mL (≈ 627 µM)	14 mm	250 µg/mL (≈ 627 µM)	10 mm	13 mm	250 µg/mL (≈ 627 µM)	15 mm	12 mm	125 µg/mL (≈ 314 µM)	14 mm	16 mm	10 mm	250 µg/mL (≈ 627 µM)	250 µg/mL (≈ 627 µM)	500 µg/mL (≈ 1250 µM)	12 mm	14 mm	250 µg/mL (≈ 627 µM)		inhibition [20]: inactive
